Screening data deposited in PubChem by Sanford-Burnham Center for Chemical Genomics.
APJ antagonist: antagonists of human APJ apelin receptor; P35414; CHO-K1 APJ beta-arrestin complementation, luminescence; hit rate 0.32% among 330,000; inhibition, % at 20 µM;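 active = inhibition above about 40% at 20 µM, limit read from the data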;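 also: cells challenged with 10 nM apelin-13 agonist together with compound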
CCR6 antag: antagonists of human CCR6 receptor; P51684; CHO-K1 CCR6 PathHunter beta-arrestin, luminescence, CCL20-stimulated; inhibition, % at 20 µM; hit rate 0.49% among 340,000;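 active = compounds whose inhibition of the agonist-driven luminescence signal at 20 µM reaches about 50%, limit read from the data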;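 also: cells stimulated with CCL20 at 14 nM final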
Target sequence (P51684 whole entry, looked up): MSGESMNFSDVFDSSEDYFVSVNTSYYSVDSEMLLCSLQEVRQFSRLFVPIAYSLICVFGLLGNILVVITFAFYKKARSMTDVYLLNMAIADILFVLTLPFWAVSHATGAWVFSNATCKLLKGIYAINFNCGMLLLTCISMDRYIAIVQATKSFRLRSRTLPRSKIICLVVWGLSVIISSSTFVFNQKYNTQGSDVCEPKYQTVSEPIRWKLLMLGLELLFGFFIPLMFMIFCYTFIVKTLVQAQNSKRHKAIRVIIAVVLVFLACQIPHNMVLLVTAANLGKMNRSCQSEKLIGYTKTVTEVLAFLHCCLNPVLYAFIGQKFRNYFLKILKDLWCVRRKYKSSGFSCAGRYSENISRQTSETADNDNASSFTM
CXCR6 block: blocks human CXCR6 beta-arrestin recruitment; O00574; CHO-K1 PathHunter CXCR6 beta-arrestin, luminescence; inhibition, % at 20 µM; hit rate 0.36% among 360,000; in the data active = inhibition above about 34%, passing the limit was not always enough;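 also: antagonist mode with CXCL16 agonist at 10 nM final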
Target sequence (O00574 whole entry, looked up): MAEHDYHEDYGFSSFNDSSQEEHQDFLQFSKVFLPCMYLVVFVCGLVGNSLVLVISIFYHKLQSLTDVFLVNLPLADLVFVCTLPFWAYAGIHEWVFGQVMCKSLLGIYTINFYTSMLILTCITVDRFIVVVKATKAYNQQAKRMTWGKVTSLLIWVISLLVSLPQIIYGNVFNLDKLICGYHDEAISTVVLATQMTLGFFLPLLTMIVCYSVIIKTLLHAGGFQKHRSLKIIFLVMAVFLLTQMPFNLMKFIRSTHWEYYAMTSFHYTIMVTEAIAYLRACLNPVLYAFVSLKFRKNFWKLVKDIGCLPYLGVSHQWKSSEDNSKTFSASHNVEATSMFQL
EBI2 block: EBI2 (human) antagonism; P32249; inhibition, % at 5 µM; EBI2 beta-arrestin recruitment, luminescence, 7a,25-OHC stimulated; AID 651636; hit rate 0.81% among 360,000; in the data active = inhibition above about 38%;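 also: enzyme fragment complementation signal reports receptor beta-arrestin coupling in cells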
APJ agonist: APJ receptor agonism | P35414 | CHO-K1 APJ PathHunter beta-arrestin, luminescence; 0% DMSO wells, 100% apelin | activation, % at 20 µM | hit rate 0.11% among 330,000 | AID 2520;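 active = activation more than six SD over the plate average, tested at 20 µM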
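Material: engineered CHO-K1 APJ arrestin reporter cells; amount: 1000 CHO-K1 reporter cells seeded per well; incubation: compound stimulation 90 min at 25 °C, detection 60 min; signal: luminescent beta-gal fragment complementation, chemiluminescent substrate; read-out basis: APJ agonist activity; controls: DMSO-only wells as negative, 10 nM Apelin-13 as positive control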
EBI2 antag conf: EBI2 (human) antagonism, single concentration confirmation. shares compounds with EBI2 block. EBI2 beta-arrestin luminescence, 7a,25-OHC antagonism. inhibition, % at 5 µM. hit rate 29% among 2,400;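 active = inhibition of at least 50%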
EBI2 ag: counter-screen for EBI2 antagonists: EBI2 agonist activity. 2,400 tested, under 10 active. shares compounds with EBI2 block. EBI2-expressing cells, agonist mode, luminescence, 60 min; 0% vehicle, 100% 7α,25-dihydroxycholesterol control. activation, % at 5 µM;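 active = activation of at least 50%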
bGal counter: beta-galactosidase inhibition counter-screen. hit rate 1% among 2,400. shares compounds with EBI2 block. inhibition, % at 5 µM. purified beta-galactosidase, luminescent Galacton Star, 15 min. AID 652176;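 active = replicate-average signal at least 3 plate SD below neutral wells, shown as high inhibition, flagging enzyme-inhibiting false positives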;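 also: higher means stronger loss of beta-gal luminescence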
Large screens that a line does not name were inactive (follow-up assays come after a bar, where shown). Most compounds without a hit are left out; they make up all but 1.5% or so of the library.

Cc1[nH]c2c(Cl)cccc2c(=O)c1CN1CCCCCC1	none
COc1ccc(CN2C(=O)CC(Cc3cc(C)cc(C)c3)C2=O)cc1OC (stereo not drawn)	none
CN1C(=O)c2ccc(C(=O)Nc3ccc4c(c3)OCO4)cc2C1=O	EBI2 block 44.8 | EBI2 antag conf inactive | EBI2 ag inactive | bGal counter inactive
O=c1c2oc3ccccc3c2ncn1Cc1cccc(Cl)c1	EBI2 block 48.5 | EBI2 antag conf inactive | EBI2 ag inactive | bGal counter inactive
C/C(=N\NC(N)=S)c1ccccc1	none
COc1ccc(OCC(=O)N2CCN(S(=O)(=O)c3ccc4c(c3)OCCO4)CC2)cc1	EBI2 block 82.0 (no result: APJ antagonist, CCR6 antag, APJ agonist) | EBI2 antag conf 54.7 | EBI2 ag inactive | bGal counter inactive
CCCCNC(=O)C1CCN(S(=O)(=O)c2cnc[nH]2)CC1	none
O=C(c1cc2cc(Cl)ccc2[nH]1)N1CCN(c2ccc(F)cc2)CC1	EBI2 block 83.7 | EBI2 antag conf 75.0 | EBI2 ag inactive | bGal counter inactive
COc1ccc(-c2cc(C(=O)N3CCN(S(=O)(=O)c4ccc(C)cc4)CC3)[nH]n2)cc1	EBI2 block 53.2 | EBI2 antag conf inactive | EBI2 ag inactive | bGal counter inactive
CC1CC(C)CN(S(=O)(=O)c2ccc(C(=O)N3CCN(c4ccccc4)CC3)cc2)C1 (stereo not drawn)	EBI2 block 56.8 | EBI2 antag conf inactive | EBI2 ag inactive | bGal counter inactive
C=CCOc1cccc(C(=O)N2CCCC(CCC(=O)NCc3ccccc3F)C2)c1 (stereo not drawn)	none
Cc1ccccc1CN(c1ccc(C(=O)Nc2ccccc2C(=O)NCc2ccco2)cc1)S(C)(=O)=O	EBI2 block 57.9 | EBI2 antag conf inactive | EBI2 ag inactive | bGal counter inactive
CCOC(=O)N1CCN(C(=O)COc2ccc3ccccc3c2Br)CC1	EBI2 block 51.6 | EBI2 antag conf inactive | EBI2 ag inactive | bGal counter inactive
Cc1ccc(CNC(=O)C2CCN(S(=O)(=O)c3ccc4c(c3)CC(C)N4C(=O)C3CC3)CC2)cc1 (stereo not drawn)	EBI2 block 79.5 | EBI2 antag conf inactive | EBI2 ag inactive | bGal counter inactive
COC(=O)c1cc(=O)n(CCc2ccccc2)c(=Nc2ccc(F)cc2)s1	none
CCOc1ccccc1N1CCN(C(=O)c2cc3ccccc3cc2OC)CC1	EBI2 block 56.8 | EBI2 antag conf inactive | EBI2 ag inactive | bGal counter inactive
COc1ccc(CNc2ccc(-c3ccc(OC)cc3)nn2)cc1	EBI2 block 74.3 | EBI2 antag conf inactive | EBI2 ag inactive | bGal counter inactive
CCOC(=O)c1c(C)oc2c1c(C=NCC1CCCO1)c(O)c1ccccc12 (stereo not drawn)	none (no result: APJ antagonist, APJ agonist)
Cc1ccc(NC(=O)Cn2ccnc2)cc1C	none
CCc1nc2ccc(C(=O)Nc3cc(-c4ccccc4)ccc3OC)cn2c1N(C)CCCc1ccccc1	none (no result: APJ antagonist, CCR6 antag, APJ agonist)
CC(=O)N1c2ccc(S(=O)(=O)NCC3CCC(C(=O)NCc4ccc(C)cc4)CC3)cc2CC1C (stereo not drawn)	EBI2 block 57.1 | EBI2 antag conf inactive | EBI2 ag inactive | bGal counter inactive
CCC(=O)N1c2ccc(S(=O)(=O)CCC(=O)NCc3ccc4c(c3)OCO4)cc2CC1C (stereo not drawn)	none
O=C1/C(=C\c2ccc(Cl)cc2)CCC1CNc1ccc(Cl)cc1 (stereo not drawn)	EBI2 block 46.6 (no result: APJ antagonist, APJ agonist) | EBI2 antag conf inactive | EBI2 ag inactive | bGal counter inactive
Nn1c(SCC(=O)Nc2ccc(N3CCOCC3)cc2)nnc1C1CC1	none
O=C(O)C(NS(=O)(=O)c1ccccc1)C(O)c1ccccc1 (stereo not drawn)	none
Cc1cc(C)c(S(=O)(=O)N2CCN(C(=O)CCn3nc(C)c(C)c3C)CC2)c(C)c1	EBI2 block 46.6 | EBI2 antag conf inactive | EBI2 ag inactive | bGal counter inactive
O=C(O)c1ccccc1NS(=O)(=O)c1ccc(N/N=C/c2cccc(O)c2O)c([N+](=O)[O-])c1	none (no result: APJ antagonist, APJ agonist)
CCOC(=O)C1CN(S(=O)(=O)c2ccc(C)cc2)CCN1S(=O)(=O)c1ccc(C)cc1 (stereo not drawn)	EBI2 block 44.5 | EBI2 antag conf inactive | EBI2 ag inactive | bGal counter inactive
Cc1ccc(NC(=O)c2ccc3c(c2)C(=O)N(CC2CCCO2)C3=O)cc1C (stereo not drawn)	EBI2 block 74.3 | EBI2 antag conf 52.2 | EBI2 ag inactive | bGal counter inactive
CSc1ccc(/C=C/C(=O)c2ccc(NC(=O)C(C)C)cc2)cc1	EBI2 block 74.9 | EBI2 antag conf 65.8 | EBI2 ag inactive | bGal counter inactive
CCOC(=O)Nc1ccc(C(=O)/C=C/c2ccccc2)cc1	EBI2 block 63.0 | EBI2 antag conf inactive | EBI2 ag inactive | bGal counter inactive
O=C(NCCCCCCNC(=O)c1ccc(Br)s1)c1ccc(Br)s1	none
COc1ccc(S(=O)(=O)N2CCN(C(=O)c3cc(-c4ccc(C)cc4)n[nH]3)CC2)cc1	EBI2 block 74.5 | EBI2 antag conf inactive | EBI2 ag inactive | bGal counter inactive
CCCCOc1ccc(C(=O)N/C(=C/C=C/c2ccccc2)C(=O)NCCCO)cc1	none
O=C(C1=C(O)C(=O)N(CCN2CCOCC2)C1c1cccc(O)c1)c1cc2ccccc2o1 (stereo not drawn)	none
Cc1ccc(NC(=O)COC(=O)C2C3CC4OC(=O)C2C4C3)cc1 (stereo not drawn)	none
Cc1cc(C)n(-c2ccc(C(=O)N3CCN(S(=O)(=O)c4ccc(Br)cc4Cl)CC3)cc2)n1	EBI2 block 92.0 (no result: APJ antagonist, CCR6 antag, APJ agonist) | EBI2 antag conf 65.3 | EBI2 ag inactive | bGal counter inactive
COc1ccc(NC(=S)N2CCN(C/C=C/c3ccccc3)CC2)cc1	none
Cc1cc(C)c(C)c(C(=O)CSc2nnc(-c3ccc4[nH]c(C)c(C)c4c3)o2)c1C	EBI2 block 52.0 | EBI2 antag conf 55.9 | EBI2 ag inactive | bGal counter inactive
O=C(Nc1ccc2c(c1)OCO2)c1ccccc1	none
O=C1C2C(C(=O)N1/N=C/c1ccc([N+](=O)[O-])o1)C1C=CC2C12CC2 (stereo not drawn)	none
Cc1nn(C)cc1/C=N/NC(=O)c1ccc2c(c1)OCO2	none
COC(=O)NCC(c1ccc2c(c1)OCO2)N1CCN(c2ccc(OC)cc2)CC1 (stereo not drawn)	none
COc1ccccc1Cc1c(-c2ccc(C#N)cc2)nc2c3ccccc3ccn12	EBI2 block 43.0 (no result: APJ antagonist, CCR6 antag, APJ agonist) | EBI2 antag conf inactive | EBI2 ag inactive | bGal counter inactive
O=C(/C=C/c1ccc(Br)cc1)N1CCN(Cc2ccccc2)CC1	EBI2 block 96.0 | EBI2 antag conf 85.3 | EBI2 ag inactive | bGal counter inactive
CCOc1ccc(NC(=S)N(CCCN2CCOCC2)Cc2cn(C)c3ccccc23)cc1	EBI2 block 44.1 | EBI2 antag conf inactive | EBI2 ag inactive | bGal counter inactive
